SENP8 block-1: SENP8 protease inhibitors, primary screen, biochemical, luminescence. hit rate 1.2% among 330,000. purified SENP8, Z-RLRGG-aminoluciferin cleavage. inhibition, % at 10 µM. Sentrin-specific protease 8 (Homo sapiens), Q96LD8; in the data active = inhibition above about 50%
Apaf1 inhib: inhibitors of human Apaf-1 apoptosome, primary screen, biochemical, DEVD-Rh110 fluorescence, uHTS; Apoptotic protease-activating factor 1 (Homo sapiens), O14727; reconstituted apoptosome caspase-3 activity; inhibition, % at 20 µM; hit rate 0.71% among 330,000; active = inhibition of at least 40% at 20 µM
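System – cell-free apoptosome with Apaf-1, procaspase-3 and caspase-9 · Buffer or medium – pH 7.5 Hepes buffer with CHAPS, BSA, DTT · Also added – cytochrome c with DEVD-Rh110 · Times – 30 min compound preincubation, 50 min activation, room temperature · Technique – Rh110 fluorescence intensity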
SENP6 inh: SENP6 protease inhibitors, primary screen, biochemical, luminescence, uHTS; Sentrin-specific protease 6 (Homo sapiens), Q9GZR1; Recombinant SENP6 catalytic domain, aminoluciferin luminescence; inhibition, % at 10 µM; hit rate 1.8% among 330,000;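 active = inhibition above about 50% at the single tested dose, limit read from the data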
Target sequence (Q9GZR1 628-1112 limits assumed): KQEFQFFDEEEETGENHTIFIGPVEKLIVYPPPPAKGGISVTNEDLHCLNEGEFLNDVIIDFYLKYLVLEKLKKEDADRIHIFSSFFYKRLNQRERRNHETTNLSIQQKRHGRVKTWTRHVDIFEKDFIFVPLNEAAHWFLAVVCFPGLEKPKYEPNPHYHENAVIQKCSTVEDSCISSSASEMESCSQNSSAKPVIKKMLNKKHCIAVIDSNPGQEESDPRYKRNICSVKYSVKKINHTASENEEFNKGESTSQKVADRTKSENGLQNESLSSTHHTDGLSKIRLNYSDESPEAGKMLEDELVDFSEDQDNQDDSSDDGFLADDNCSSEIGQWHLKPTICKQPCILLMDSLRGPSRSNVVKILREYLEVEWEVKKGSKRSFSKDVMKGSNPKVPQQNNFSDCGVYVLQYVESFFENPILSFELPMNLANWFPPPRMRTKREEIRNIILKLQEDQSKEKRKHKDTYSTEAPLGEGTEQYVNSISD
SENP7 block: SENP7 protease inhibitors, primary screen, biochemical, luminescence, uHTS; Sentrin-specific protease 7 (Homo sapiens), Q9BQF6; recombinant SENP7, Z-RLRGG-aminoluciferin luminescence, 40 min; inhibition, % at 5 µM; hit rate 1.5% among 330,000; AID 434973, 2010;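 active = inhibition above about 50% at the single test dose, limit read from the data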
UBC13 polyUb: UBC13 polyubiquitin chain formation inhibitors, primary screen, biochemical, TR-FRET, uHTS; Ubiquitin-conjugating enzyme E2 N (Homo sapiens), P61088; inhibition, % at 20 µM; hit rate 0.47% among 330,000; AID 485273, 2010; in the data active = inhibition above about 45%, passing the limit was not always enough
Target sequence (P61088 whole entry, looked up): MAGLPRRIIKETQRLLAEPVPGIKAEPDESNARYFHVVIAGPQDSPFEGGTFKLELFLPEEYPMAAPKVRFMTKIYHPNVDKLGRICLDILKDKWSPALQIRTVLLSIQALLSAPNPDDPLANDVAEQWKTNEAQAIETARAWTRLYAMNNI
SENP8 block-2: human SENP8 protease inhibitors, primary screen, biochemical, fluorescence, Nedd8 protein substrate, uHTS; recombinant SENP8; inhibition, % at 20 µM; AID 602440, 2012; hit rate 0.64% among 360,000; Sentrin-specific protease 8 (Homo sapiens), Q96LD8; in the data active = inhibition mostly above about 40%, no sharp cut-off; inactive = mostly below about 27%
SENP8 confirm: SENP8 protease inhibitors, retest, confirmation, biochemical, luminescence, single concentration | shares compounds with SENP7 block | Recombinant SENP8, Z-RLRGG-aminoluciferin luminescence, 60 min | inhibition, % at 12.5 µM | hit rate 40% among 6,200;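 active = mean inhibition across replicates above about 50%, limit read from the data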
SENP6 confirm: SENP6 protease inhibitors, confirmation, biochemical, luminescence, single concentration; shares compounds with SENP7 block; recombinant SENP6, Z-RLRGG-aminoluciferin luminescence; inhibition, % at 12.5 µM; hit rate 58% among 6,200; AID 488915, 2010
SENP7 confirm: SENP7 protease inhibitors, retest, confirmation, biochemical, luminescence, single concentration; recombinant SENP7, Z-RLRGG-aminoluciferin luminescence, 40 min; inhibition, % at 12.5 µM; hit rate 69% among 6,200; shares compounds with SENP7 block; AID 488917, 2010
Casp3 SENP sel: caspase-3 protease inhibitors, confirmation, selectivity assay for SENP inhibitor project, biochemical, single concentration; shares compounds with SENP7 block; purified caspase-3, Z-DEVD-aminoluciferin luminescence, 60 min; inhibition, % at 12.5 µM; hit rate 60% among 6,200; AID 488918, 2010;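 active = mean inhibition above about 50%, limit read from the data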
SENP luc ctr: luminescence interference (SENP counter-screen) | inhibition, % at 12.5 µM | AID 488919 | shares compounds with SENP7 block | hit rate 39% among 6,200 | Pre-incubated SENP8/Z-RLRGG-aminoluciferin, luciferase luminescence interference;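 active = mean inhibition above about 50% when retested at one dose, limit read from the data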
Of the large screens only hits and unclear results are named; the others gave an inactive call (follow-up assays come after a bar, where shown). This is a sample that favours compounds with a hit; in the whole collection about 3% have one here.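 Rule for the calls, unless noted: active = mean inhibition above about 50% in the one-dose retest (limit read from the data); inactive = the rest.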

O=C(Nc1ccccn1)c1cc2ccccc2cc1O	SENP8 block-1 75, SENP6 inh 77, SENP7 block 52 | SENP8 confirm inactive | SENP6 confirm inactive | SENP7 confirm inactive | Casp3 SENP sel inactive | SENP luc ctr inactive
COc1cccc(-c2cnc3c(c2)C(=O)N([C@H](C)CO)C[C@@H](C)[C@H](CN(C)C(=O)Nc2ccccc2F)O3)c1	none (no result: SENP8 block-1, Apaf1 inhib, SENP6 inh, SENP7 block, UBC13 polyUb)
Cc1cc(C2=NNC(=NC3CC3)SC2)c(C)n1-c1ccccc1F	SENP8 block-1 80 | SENP8 confirm inactive | SENP6 confirm 93 | SENP7 confirm 100 | Casp3 SENP sel 93 | SENP luc ctr 60
N#CC1=C(N)Oc2n[nH]c(-c3ccccc3)c2C1c1cccnc1 (stereo not given)	none
COC(=O)CSC1=NS(=O)(=O)c2ccccc21	none
COc1ccc([C@@H]2C[C@H]3[C@@H](CN2S(=O)(=O)c2ccccc2)C(=O)C[C@@H](c2ccc(OC)cc2)N3S(=O)(=O)c2ccccc2)cc1	none (no result: SENP8 block-1, Apaf1 inhib, SENP6 inh, SENP7 block, UBC13 polyUb)
O=C(CCC1CCCCC1)NCCN1C2=NC[C@H](Cc3ccc(O)cc3)N2C[C@H]1Cc1ccc(O)cc1	none
COc1ccc(OC)c(CN2C(=O)c3ccccc3C2c2nnnn2Cc2ccccc2)c1 (stereo not given)	none (no result: SENP8 block-1, Apaf1 inhib, SENP6 inh, SENP7 block, UBC13 polyUb)
Cc1cc(C=C2C(=O)c3ccccc3C2=O)c(C)n1C	SENP8 block-1 56, SENP6 inh 66 | SENP8 confirm inactive | SENP6 confirm inactive | SENP7 confirm 72 | Casp3 SENP sel inactive | SENP luc ctr inactive
CC1(C)OC(=O)C2=C(C[C@@H](CCC(F)(F)F)O[C@H]2c2ccc(F)cc2)O1	none (no result: SENP8 block-1, Apaf1 inhib, SENP6 inh, SENP7 block, UBC13 polyUb)
O=C(Nc1ncccc1O)c1cc2ccccc2o1	SENP6 inh 67, SENP7 block 68 | SENP8 confirm 63 | SENP6 confirm 63 | SENP7 confirm 85 | Casp3 SENP sel 87 | SENP luc ctr 68
CC1=CC(=C2C(=O)c3ccccc3C2=O)C=C(C)N1C	none
O=C(Cc1ccc(Cl)cc1)Nc1ncc([N+](=O)[O-])s1	none (no result: SENP8 block-1, Apaf1 inhib, SENP6 inh, SENP7 block, UBC13 polyUb)
COc1ccccc1-c1nnc(-c2ccc(C)cc2)o1	SENP6 inh 55, SENP7 block 55 | SENP8 confirm 50 | SENP6 confirm inactive | SENP7 confirm 74 | Casp3 SENP sel 54 | SENP luc ctr 56
CSc1nc2ccc(NC(=O)C3=NNC(=O)CC3)cc2s1	none
O=C(Nc1ccc(N2CCCCC2)cc1)c1cncc(Br)c1	SENP7 block 52 | SENP8 confirm inactive | SENP6 confirm inactive | SENP7 confirm 62 | Casp3 SENP sel 68 | SENP luc ctr inactive
COc1ccc(CN2C(=O)CCC2(C)c2nnnn2-c2ccc3c(c2)OCCO3)cc1OC (stereo not given)	none (no result: SENP8 block-1, Apaf1 inhib, SENP6 inh, SENP7 block, UBC13 polyUb)
Nc1nc(N=Nc2ccc(O)cc2)cc(=O)[nH]1	none (no result: SENP8 block-1, Apaf1 inhib, SENP6 inh, SENP7 block, UBC13 polyUb)
COc1ccc(-c2csc(Nc3cccc(C)n3)n2)cc1	SENP8 block-1 87.7, SENP6 inh 90.4, SENP7 block 81.2 | SENP8 confirm inactive | SENP6 confirm 81.1 | SENP7 confirm 96.3 | Casp3 SENP sel 53.7 | SENP luc ctr inactive
COC(=O)c1ccc(-c2nc3ccccc3[nH]2)cc1	SENP8 block-1 85, SENP6 inh 88, SENP7 block 95 | SENP8 confirm 93 | SENP6 confirm 93 | SENP7 confirm 100 | Casp3 SENP sel 96 | SENP luc ctr 91
COC(=O)C1(C(=O)OC)c2cc3c(cc2CN(S(=O)(=O)c2ccc(C)cc2)C1CC(C)=O)OCO3 (stereo not given)	none (no result: SENP8 block-1, Apaf1 inhib, SENP6 inh, SENP7 block, UBC13 polyUb)
CCOc1ccc2nc(NC(=O)c3ccc(C)o3)sc2c1	SENP8 block-1 94, SENP6 inh 96, SENP7 block 98 | SENP8 confirm inactive | SENP6 confirm 95 | SENP7 confirm 102 | Casp3 SENP sel 91 | SENP luc ctr inactive
COc1ccc(OCC(=O)N2CCC(Cc3ccccc3)CC2)cc1	none
Cc1cccc(C)c1NC(=O)CNC(=O)CNC(=O)c1ccc2ccccc2c1	none (no result: SENP8 block-1, Apaf1 inhib, SENP6 inh, SENP7 block, UBC13 polyUb)
Cc1ccnc(NC(=O)c2cc3ccccc3o2)c1	SENP8 block-1 90, SENP6 inh 94, SENP7 block 99 | SENP8 confirm 96 | SENP6 confirm 97 | SENP7 confirm 102 | Casp3 SENP sel 97 | SENP luc ctr 94
Cc1cccc(N(Cc2ccccc2)C(=O)c2ccc(C)c(S(=O)(=O)N3CCOCC3)c2)c1	none
Oc1c(C=Nc2ccccc2)sc2ccccc12	SENP8 block-1 97, SENP6 inh 97, SENP7 block 101 | SENP8 confirm 92 | SENP6 confirm 100 | SENP7 confirm 103 | Casp3 SENP sel 98 | SENP luc ctr inactive
Cc1ccc(/C=N/Nc2ccc(C(=O)O)cc2)s1	SENP8 block-1 97, SENP6 inh 95 | SENP8 confirm 52 | SENP6 confirm 101 | SENP7 confirm 104 | Casp3 SENP sel 99 | SENP luc ctr 100
Cc1cc(C(=O)Nc2ccc(Br)cn2)sc1C	SENP8 block-1 84, SENP6 inh 84, SENP7 block 87 | SENP8 confirm 81 | SENP6 confirm 87 | SENP7 confirm 97 | Casp3 SENP sel 78 | SENP luc ctr 64
CCOC(=O)N1CCN(C(C(=O)NC2CCCC2)C(C)C)CC1 (stereo not given)	none (no result: SENP8 block-1, Apaf1 inhib, SENP6 inh, SENP7 block, UBC13 polyUb)
O=C(/C=C/c1c(F)cccc1Cl)Nc1cccnc1	SENP8 block-1 82.6, SENP6 inh 86.9, SENP7 block 90.1 | SENP8 confirm inactive | SENP6 confirm 84.8 | SENP7 confirm 98.5 | Casp3 SENP sel 86.9 | SENP luc ctr inactive
c1ccc(-c2nc3ccccn3c2NCc2ccc3c(c2)OCO3)cc1	none
O=C1Nc2ccccc2-n2nnnc2C1N1CCN(C(=O)c2ccco2)CC1 (stereo not given)	none (no result: SENP8 block-1, Apaf1 inhib, SENP6 inh, SENP7 block, UBC13 polyUb)
Cc1cccc2sc(NC(=O)c3ccc(NS(=O)(=O)c4cccs4)cc3)nc12	SENP8 block-1 70, SENP6 inh 86 | SENP8 confirm inactive | SENP6 confirm 81 | SENP7 confirm inactive | Casp3 SENP sel inactive | SENP luc ctr inactive

Screening results deposited in PubChem BioAssay by Sanford-Burnham Center for Chemical Genomics.
